The record followed here is the EternaBench riboswitch data.

For orientation: apparent Kd means a dissociation constant that holds for the conditions of the assay.

The subject of the series is MS2 coat protein. Briefly: apparent Kd, MS2 coat protein; higher = weaker binding; RNA-MaP array; FMN 200 µM where present. Summed up: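 Stalled E. coli RNA polymerase transcribed the designs on Illumina sequencing-chip clusters. SNAP-549-labelled MS2 coat protein was titrated from 0.7 or 1.5 nM, doubling to 3 µM, without and then with constant ligand, in 100 mM Tris-HCl pH 7.5, 80 mM KCl, 4 mM MgCl2, BSA, DTT, yeast tRNA and Tween-20. Per-cluster binding curves were fitted to green signal normalised to red-channel RNA signal and control-cluster median Fmax. The apparent Kd is the median of the filtered fits.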

Setting [1] is: designed as: OFF switch for flavin mononucleotide, no ligand.
Setting [2] is: ligand present: flavin mononucleotide, designed as: OFF switch for flavin mononucleotide.
Where [3] appears, read: designed as: ON switch for flavin mononucleotide, no ligand.
[4] abbreviates: ligand present: flavin mononucleotide, designed as: ON switch for flavin mononucleotide.

As for “GUUUACCGAGGAUAUACAUGAGGAUCACCCAUGUUCCUAAUAAACAUCGGUUCAGCGUGUAGAAGGCGGACCUA”, the “apparent Kd” value came out at 22.5 nM under setting [1] and 53.9 nM under setting [2].

As for “CUUGAAUAAGUGAGGAUAUACUGUUAGUAAUGAUUGUAGAAGGUACAUGAGGAUCACCCAUGUUUAUUCAUAAU”, the “apparent Kd” value by setting is: under setting [1], 18.2 nM; under setting [2], 18.3 nM.

Turning to “GCCAUCAUAUGAGGAUAUGACACCGAAACGGUGUCAGAAGGCAUGUCGAUAGACAUGAGGAUCACCCAUGUAUAAAUGAUGGCA”, the “apparent Kd” value came out at 780 nM under setting [3] and 118 nM under setting [4].

For the sequence “UAUUUACAUGAGGAUCACCCAUGUCAGGAUAUGCUUCUAUCGUCGAAAGACGAUAGUUGCAGAAGGGACAAUAU”, the “apparent Kd” value under setting [1] is 58.6 nM and the “apparent Kd” value under setting [2] turned out to be 106 nM.

For “AACUGACAUGAGGAUCACCCAUGUCAGGAUAUGAUUUGACGAAAUAAAACACGUCAUAUCAGAAGGGACAUGGA”, the “apparent Kd” value by setting is: under setting [1], 26.5 nM; under setting [2], 48.6 nM.

Take “CUUUAUCACUAUACAUGAGGAUCACCCAUGUUAUCAUCAUGAGAGGAUAUCGUAUUUGGAUUUUUCGAGAAGGCUCUAUUGUAU”: the “apparent Kd” value runs as follows: under setting [3], 152 nM; under setting [4], 53.9 nM.

“CUGUUAUAGAUCCAGAAUUACAACAUGAGGAUCACCCAUGUGCAGGAUAUCGGGUUGAUAGGCGCCGAGAAGGGUAUAGUCACG”: the “apparent Kd” value under setting [1] was found to be 60.2 nM and the “apparent Kd” value under setting [2] is 61.6 nM.

On to “GGCGAGUGAGGAUAUCUGAUGUCUAACUUCGGUUAGACAUCAGAGAAGGCACAUGAGGAUCACCCAUGUCCGCC”, for which the “apparent Kd” value is, setting by setting: under setting [1], 19.3 nM; under setting [2], 17.1 nM.

As for “CGCACACAUGAGGAUCACCCAUGUGAGGAUAUCAUGCUUCGUAGUAAACUACGAAGUGUGAGAAGGCACAUGUC”, the “apparent Kd” value is, setting by setting: under setting [1], 31.2 nM; under setting [2], 102 nM.

With “CUCUUGUUAGGAUAUCAAACCGGCGGCGGAGCCGCCGGAAGUGAGAAGGGACAUGAGGAUCACCCAUGUAAGAA”, the “apparent Kd” value runs as follows: under setting [1], 71.5 nM; under setting [2], 312 nM.

“CGGCGGAAAGGAUAUGCAUUAAUAUCAAAAUGUGGGCCACGACAUGAGGAUCACCCAUGUAGAAGGUUCAGCCG”: the “apparent Kd” value by setting is: under setting [1], 16 nM; under setting [2], 14.3 nM.

In the case of “UGUCGGAGCAGAGGAUAUUACAUGAGGAUCACCCAUGUAUGAACCAAUAGUUGGAAACAGCAAUGUAAGAAGGCUGCUCCGACA”, the “apparent Kd” value is, setting by setting: under setting [1], 11.5 nM; under setting [2], 94.6 nM.

For the sequence “UUUUACAUAGGAUAUAGUUUCUUUUACAUGAGGAUCACCCAUGUUUCUCUUCUCUCUCUUCUAGAAGGAUGUUUCU”, the “apparent Kd” value by setting is: under setting [1], 34.8 nM; under setting [2], 31.4 nM.

As to “GAUAUGGGAGGAUAUGCAUAGAUAAAGAAACAUGUUCAACCACAUGAGGAUCACCCAUGUAGAAGGCCCAUAUC”, the “apparent Kd” value turned out to be 31.9 nM under setting [1] and 147 nM under setting [2].

Regarding “UUUAUAAAGGUAGGAUAUUGUAUUAUAAUUAAAUAAGAAGGAUCUCACAUGAGGAUCACCCAUGUAAGAGGAUCACCCAUGUAU”, the “apparent Kd” value runs as follows: under setting [1], 8.68 nM; under setting [2], 9.25 nM.

On to “UAAGUCGGAGAUAAUAAUGAUUACAUGAGGAUCACCCAUGUAUAGGAUAUCGUCAGGAAUACUGACGAGAAGGAUACAACCGAC”, for which the “apparent Kd” value amounted to 17.9 nM under setting [1] and 25.8 nM under setting [2].

In the case of “GGUAUCUCCAGUGAGGAUAUGCGGCGUAGAACAUGAGGAUCACCCAUGUCCUUCGAAUGGGUUACGCAGAAGGCACUACGGUACC”, the “apparent Kd” value by setting is: under setting [3], 36.6 nM; under setting [4], 16.6 nM.

On to “GCUGUGGCAUGAGGAUAUGGUCACCUUUGGUGACCAGAAGGCAUGUCAAUAGACAUGAGGAUCACCCAUGUAGUUAACACAGCA”, for which the “apparent Kd” value under setting [3] was 561 nM and the “apparent Kd” value under setting [4] was determined as 42.4 nM.

Turning to “AUUUAACAUGAGGAUCACCCAUGUGAGGAUAUGUCCAUUUUAAACAAAUAGGAUAUGGACAGAAGGCACACCGG”, the “apparent Kd” value turned out to be 162 nM under setting [1] and 366 nM under setting [2].

For the sequence “CUUUUGGCAGGAUAUGCUUUUUUUGACAUGAGGAUCACCCAUGUGAUGCAUUUUGGGUUUGCAGAAGGGCCUGAGU”, the “apparent Kd” value is 63.5 nM under setting [1] and 87.5 nM under setting [2].

“GGAGCACGCACAGGAUAUCCGGCGGCGCUCGUCGGAGAAGGGUGACAUGAGGAUCACCCAUGUACGUGCAACCCAGUUUGAGAG”: the “apparent Kd” value by setting is: under setting [3], 122 nM; under setting [4], 44.8 nM.

With “CUUAUGUGAGGAUAUCAGUAGUAAAAAAAUAAAAUUACUACUGAGAAGGCACAUGAGGAUCACCCAUGUUCCUC”, the “apparent Kd” value worked out at 115 nM under setting [1] and 429 nM under setting [2].

As to “UUUUAGGAAGGAUAUACAUUUUUUUUAUUAUCCUCAUUAUUACAUGAGGAUCACCCAUGUAGAAGGUCCAUUUU”, the “apparent Kd” value amounted to 172 nM under setting [1] and 137 nM under setting [2].

Regarding “AGGAACAUGAGGAUCACCCAUGUUAGAGACCUCAUGCGAUGUAGAAGGAUAAUCCGAGAAGAGGUAUAGGAUAUACAUGAGAAA”, the “apparent Kd” value reads like this: under setting [1], 208 nM; under setting [2], 171 nM.

For the sequence “AUAGUCGGGAGAUAAACUCGUGCGGUAGAAGGGUGAUACUGGACAUGAGGAUCACCCAUGUGCACACAGGAUAUGCCCGCGAGC”, the “apparent Kd” value reads like this: under setting [3], 83.6 nM; under setting [4], 24.3 nM.

Consider “AUCAGCUGGUCAGGAUAUACAUCACUGCUUCGGCAGUGUAUUAAGAUCACAUGAGGAUCACCCAUGUAGAAGGGACCAGCUGAU”, for which the “apparent Kd” value under setting [1] is 30.3 nM and the “apparent Kd” value under setting [2] stood at 341 nM.

Take “CGCACUGAUAGAGGAUAUGUUUAACAUGAGGAUCACCCAUGUGUACAAGAAUCAAUAUUUAUCAAACAGAAGGCUAUUAGUGCG”: the “apparent Kd” value came to 5.06 nM under setting [1] and 4.08 nM under setting [2].

As to “GCAUUUGAAGGAUAUGUCUUCGGAAACAUGAGGAUCACCCAUGUAAUACUCAUAUCACGGACAGAAGGUCAGGGUC”, the “apparent Kd” value was 35.1 nM under setting [1] and 40.9 nM under setting [2].

On to “GGGUACAUCGGAGGAUAUCGUGUAAAUACAUGAGGAUCACCCAUGUCGAUGGAGACAUCGGAGAUUGAGAAGGCCGAUGUACCG”, for which the “apparent Kd” value amounted to 123 nM under setting [3] and 8.12 nM under setting [4].

With “UAUAUAUAGGCAGGAUAUACAUGAAUAUAUAUAAUAUAAUAUAAUGUAACAUGAGGAUCACCCAUGUAGAAGGGCCAAUAUAUA”, the “apparent Kd” value under setting [1] came to 30.6 nM and the “apparent Kd” value under setting [2] worked out at 59.9 nM.

As for “AAUAAUGUGAAGGAUAUCACUAGCGAUAGCUAGUGAGAAGGUCACACAUGAGGAUCACCCAUGUGUUCCAAUAA”, the “apparent Kd” value reads like this: under setting [1], 43.2 nM; under setting [2], 172 nM.

“GUCUGACAUGAGGAUCACCCAUGUAUUCGAGCAUGAGGAUAUAUGACUCGUCAUCGGCGGAUAGAAGGCAUGGUUG”: the “apparent Kd” value under setting [3] worked out at 169 nM and the “apparent Kd” value under setting [4] came to 192 nM.

As to “CUCAAACAUGAGGAUCACCCAUGUGUUGUCAUGGGAGGAUAUCUAAGUUCGUUGUAUUCGGGAGAAGGCCUAUGUC”, the “apparent Kd” value was determined as 258 nM under setting [3] and 55.1 nM under setting [4].

Consider “ACAGCGAUGGUUAGGAUAUCCACGAGUACUUCGUCGGAGAAGGAACAUGAGGAUCACCCAUGUAGAUCCCAGGG”, for which the “apparent Kd” value under setting [1] turned out to be 146 nM and the “apparent Kd” value under setting [2] turned out to be 319 nM.

On to “AUGCCAAAAGGAGGAUAUGGAGCCUUAUUGGCUCCAGAAGGCUUGACAUGAGGAUCACCCAUGUGGCAGUGGUCUAAUGACCAC”, for which the “apparent Kd” value reads like this: under setting [3], 18.5 nM; under setting [4], 15.1 nM.

“GUGUACAGAGGAUAUACACGAAUCUAGCGAAGCUAGGUUUGACAUGAGGAUCACCCAUGUAGAAGGCUGUACAC”: the “apparent Kd” value runs as follows: under setting [1], 16.1 nM; under setting [2], 24.2 nM.

“GGAUAGGACAGAGGAUAUACGUGCUAGAGAUACUAGCAAAAUUUGCUCACAUGAGGAUCACCCAUGUAGAAGGCUGUCCUAUCG”: the “apparent Kd” value runs as follows: under setting [1], 5.31 nM; under setting [2], 19.7 nM.

As to “AGGAGGUCAGGAUAUGCUGCUCGUCACUUGCGUGAUGAGUAGCAGAAGGGACAUGAGGAUCACCCAUGUAAAUA”, the “apparent Kd” value is, setting by setting: under setting [1], 48.7 nM; under setting [2], 86.7 nM.

As to “UAUUUACAUGAGGAUCACCCAUGUCAGGAUAUGCGUCUAUCGUCGAAAGACGAUAGUUGCAGAAGGGACAAUAU”, the “apparent Kd” value under setting [1] was found to be 62.8 nM and the “apparent Kd” value under setting [2] was 123 nM.

For the sequence “GGUCCAUUAUGAGGAUAUGGCACCUUAUUGGUGCCAGAAGGCAUGUCUAUAGACAUGAGGAUCACCCAUGUAAUAAAUUGGACC”, the “apparent Kd” value amounted to 494 nM under setting [3] and 50.5 nM under setting [4].

As to “UUUAUAAAUUAGAAGGCGGGAUGAAUUACAAUAGACAUGAGGAUCACCCAUGUGUAUUCAUGUCUUGAGGAUAUAGUCAUAUAU”, the “apparent Kd” value was 271 nM under setting [3] and 110 nM under setting [4].

With “CGUGCGUAUGUGAGGAUAUGCUGGUCCUUGGAUCAGCAGAAGGCACAUGAGGAUCACCCAUGUGGUGUCGUACU”, the “apparent Kd” value amounted to 297 nM under setting [1] and 19.2 nM under setting [2].

In the case of “GGUGCGUUUGUGAGGAUAUGCUGGUCCUUGGUUCAGCAGAAGGCACAUGAGGAUCACCCAUGUGGUGUCGUACC”, the “apparent Kd” value is, setting by setting: under setting [1], 240 nM; under setting [2], 28 nM.

With “GCAACGCCUGACAUGAGGAUCACCCAUGUUAGAUUGUUAUGUCAGGAUAUUGUCGCUAAAGGUGAUGAGAAGGGAUAUGUUGCU”, the “apparent Kd” value was determined as 1180 nM under setting [3] and 71 nM under setting [4].

For “AGCUACGUUUCGUAGCAGUGUCAUCGAGAAGGCCCUGACAUGAGGAUCACCCAUGUUGUUACAUGGGAGGAUAUCGAUGAUACA”, the “apparent Kd” value under setting [3] is 12.6 nM and the “apparent Kd” value under setting [4] is 4.9 nM.

For the sequence “GUAGCAUUCUGAGGAUAUUCAUACCGGAAACGGACAUGAGGAUCACCCAUGUGGCGAAAGCCUUGGGAGAAGGCAGUAUGCUAC”, the “apparent Kd” value under setting [3] stood at 740 nM and the “apparent Kd” value under setting [4] came to 27.4 nM.

With “GAAGGGUAUGAGAAGGCAUAAUUUAUAUUACCACAUGUUUACAUGAGGAUCACCCAUGUUUCCUAUGAGGAUAUCAUACCGAGA”, the “apparent Kd” value is, setting by setting: under setting [1], 12.4 nM; under setting [2], 12.7 nM.

Regarding “GCGUCGAGUGUGAGGAUAUGCUGGUCCUUGGAUCAGCAGAAGGCACAUGAGGAUCACCCAUGUGAAUACGAUGC”, the “apparent Kd” value is 21.7 nM under setting [1] and 136 nM under setting [2].
